The results in this text go back to ChEMBL document CHEMBL1125226, “Antineoplastic activity of didemnin congeners: nordidemnin and modified chain analogues” (1991).

Molecules are shown by their SMILES.

Common to all, as to type: functional, Mus musculus
In assay [1] the test system is B16. Briefly: Antitumor activity against B16 melanoma from B6 D2 F1 female mice evaluated as the number of survivors on day 5 at a dose of 0.50 mg/kg/day. In a few lines: (§1)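 B6D2F1 female mice (C57BL/6 ♀ × DBA/2 ♂) implanted ip on day 0 with 0.5 mL of B16 tumor suspension (1 g homogenized in 9 mL 0.9% saline). Dosing ip on days 1, 5 and 9. Day-5 survivors give toxicity. Median survival of treated vs control mice gives T/C%, with ≥125% significant.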

In assay [2] the test system is P388. Briefly: Average weight change of animals between day 1 and day 5 after tumor implementation at a dose of 0.25 mg/kg/day. A digest of the protocol:
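P388 leukemia: CDF1 female mice were inoculated ip with 10⁶ cells on day 0. Treatment in 2% methanol was given ip on days 1, 5 and 9, with 10 mice per group and a larger control group. Body weight was recorded on days 1 and 5 post-implant, and the average change was reported.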

Assay [3] deals with B16. Briefly: Antitumor activity against B16 melanoma from B6 D2 F1 female mice evaluated as Median survival time of treated mice at a dose of 0.06 mg/kg/day. A digest of the protocol: as §1
Assay [4] concerns B16. Description: Antitumor activity against B16 melanoma from B6 D2 F1 female mice(T/C) was evaluated from the median survival time of treated mice (T) over that of control mice (C) at a dose of 0.25 mg/kg/day. In a few lines:
as §1

In assay [5] the test system is P388. Briefly: Antitumor activity against P388 Leukemia from CDF1 female mice evaluated as the number of survivors on day 5 at a dose of 0.03 mg/kg/day. A digest of the protocol:
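CDF1 female mice (BALB/c × DBA/2) inoculated ip with 10⁶ P388 cells on day 0. Drug given ip in 2% methanol on days 1, 5 and 9. Ten mice per dose group, with a larger control group. Body weight and survival were recorded on days 1 and 5, with toxicity taken as survivors on day 5. Mortality was followed for 30 days to give median survival time.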

The test system of assay [6] is B16. Briefly: Antitumor activity against B16 melanoma from B6 D2 F1 female mice evaluated as Median survival time of treated mice at a dose of 1 mg/kg/day. A digest of the protocol:
as §1

The subject of another assay is L1210. Briefly: Antitumor activity against L1210 Lymphoid Leukemia from CDF1 female mice evaluated as Median survival time of treated mice at a dose of 0.25 mg/kg/day. In a few lines: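 L1210 leukemia, 10⁵ cells ip on day 0 into CDF1 female mice (BALB/c ♀ × DBA/2 ♂). Drug in 2% methanol given ip on days 1, 5 and 9, 10 mice per group. Survivors and body weight recorded on days 1 and 5, with toxicity as survivors on day 5. Deaths followed for 30 days. T/C = treated/control median survival time, significant at ≥125%.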

For the molecule `COc1ccc(C[C@H]2C(=O)O[C@H](C)[C@H](NC(=O)[C@@H](CC(C)C)N(C)C(=O)C3CCCN3C(=O)[C@@H](C)O)C(=O)NC(C(C)C)[C@H](O)CC(=O)O[C@@H](C(C)C)C(=O)[C@H](C)C(=O)N[C@@H](CC(C)C)C(=O)N3CCC[C@H]3C(=O)N2C)cc1` (some centres not stated) [NORDIDEMNIN], the Toxicity in the assay on B16 [1] and in the assay on P388 [5] was 1 each time. The same molecule came in with a Body weight change with P388 [2] of -0.7 g. The “median survival time, days” value is recorded as 22 with B16 [3], 29.3 in the assay on B16 [6] and 10.1 in the assay with L1210. The same molecule registered a T/C in the assay with B16 [4] of 142%.
